Reference: ChEMBL document CHEMBL6071151, “Discovery of Inhibitors Targeting Protein-Protein Interaction between Bacterial RNA Polymerase and NusG as Novel Antimicrobials” (J Med Chem, 2024)
Calls of active or inactive are those of the source. The calls are words filed in the database; no cut-off is given here.

What was measured:
[1] = Inhibition of Bacillus subtilis LgBiT-fused NusG/C-terminal SmBit fused […] CH protein-protein interaction using […] incubated for 20 mins by luminescence based analysis
Outline: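 Split-nanoluciferase competition assay with His-tagged proteins expressed in E. coli BL21(DE3) and Ni-purified. C-SmBiT-β'CH (250 nM in PBS) was preincubated with compound for 10 min at 37 °C. N-LgBiT-NusG (250 nM in PBS) was then added and incubated 10 min at 37 °C. Nano-Glo substrate was added and luminescence read. IC50 determined. Triplicate with technical repeats.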

Streptococcus agalactiae = assay: Antimicrobial activity against Streptococcus agalactiae ATCC 12386 assessed as reduction in microbial growth measured after 20 hrs by CLSI based broth microdilution method; assay type: functional
Streptococcus pneumoniae [2] = assay: Antimicrobial activity against Streptococcus pneumoniae clinical isolate CUHK-X01 assessed as reduction in microbial growth measured after 20 hrs by CLSI based broth microdilution method; assay type: functional
[3] = test system: Staphylococcus saprophyticus; assay: Antimicrobial activity against Staphylococcus saprophyticus ATCC 15305 assessed as reduction in microbial growth measured after 20 hrs by CLSI based broth microdilution method; assay type: functional
Streptococcus pneumoniae [4] = assay: Antimicrobial activity against Streptococcus pneumoniae ATCC 49619 assessed as reduction in microbial growth measured after 20 hrs by CLSI based broth microdilution method; assay type: functional
Staphylococcus aureus [5] = assay: Antimicrobial activity against Staphylococcus aureus ATCC 25923 assessed as reduction in microbial growth measured after 20 hrs by CLSI based broth microdilution method; assay type: functional
Outline: (§1)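 Broth microdilution per CLSI in cation-adjusted Mueller-Hinton broth. Two-fold serial dilutions from 256 to 0.25 μg/mL, inoculum about 5 × 10⁵ CFU/mL. Read after 20 h at 37 °C. MIC is the lowest concentration with no visible growth. Run in duplicate.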

Enterobacter cloacae = assay: Antimicrobial activity against Enterobacter cloacae ATCC 13047 assessed as reduction in microbial growth measured after 20 hrs by CLSI based broth microdilution method; assay type: functional; outline: as §1
Escherichia coli = assay: Antimicrobial activity against Escherichia coli ATCC 25922 assessed as reduction in microbial growth measured after 20 hrs by CLSI based broth microdilution method; assay type: functional; outline: as §1
Streptococcus pneumoniae [6] = assay: Antimicrobial activity against Streptococcus pneumoniae clinical isolate CUHK-X03 assessed as reduction in microbial growth measured after 20 hrs by CLSI based broth microdilution method; assay type: functional
Streptococcus pneumoniae [7] = assay: Antimicrobial activity against Streptococcus pneumoniae TCH8431 (HM-145) assessed as reduction in microbial growth measured after 20 hrs by CLSI based broth microdilution method; assay type: functional
Pseudomonas aeruginosa = assay: Antimicrobial activity against Pseudomonas aeruginosa ATCC 27853 assessed as reduction in microbial growth measured after 20 hrs by CLSI based broth microdilution method; assay type: functional; outline: as §1
Klebsiella pneumoniae = assay: Antimicrobial activity against Klebsiella pneumoniae ATCC 700603 assessed as reduction in microbial growth measured after 20 hrs by CLSI based broth microdilution method; assay type: functional; outline: as §1
Acinetobacter baumannii = assay: Antimicrobial activity against Acinetobacter baumannii ATCC 19606 assessed as reduction in microbial growth measured after 20 hrs by CLSI based broth microdilution method; assay type: functional; outline: as §1
Streptococcus pyogenes = assay: Antimicrobial activity against Streptococcus pyogenes ATCC 19615 assessed as reduction in microbial growth measured after 20 hrs by CLSI based broth microdilution method; assay type: functional
Streptococcus pneumoniae [8] = assay: Antimicrobial activity against Streptococcus pneumoniae clinical isolate CUHK-X02 assessed as reduction in microbial growth measured after 20 hrs by CLSI based broth microdilution method; assay type: functional
Streptococcus pneumoniae [9] = assay: Antimicrobial activity against Streptococcus pneumoniae NP112 (NR-19213) assessed as reduction in microbial growth measured after 20 hrs by CLSI based broth microdilution method; assay type: functional
Streptococcus pneumoniae [10] = assay: Antimicrobial activity against Streptococcus pneumoniae clinical isolate CUHK-X04 assessed as reduction in microbial growth measured after 20 hrs by CLSI based broth microdilution method; assay type: functional
[11] = test system: Staphylococcus epidermidis; assay: Antimicrobial activity against Staphylococcus epidermidis ATCC 12228 assessed as reduction in microbial growth measured after 20 hrs by CLSI based broth microdilution method; assay type: functional
Enterococcus faecalis = assay: Antimicrobial activity against Enterococcus faecalis ATCC 19433 assessed as reduction in microbial growth measured after 20 hrs by CLSI based broth microdilution method; assay type: functional; outline: as §1
Staphylococcus aureus [12] = assay: Antimicrobial activity against Staphylococcus aureus ATCC 29213 assessed as reduction in microbial growth measured after 20 hrs by CLSI based broth microdilution method; assay type: functional; outline: as §1
Bacillus subtilis [13] = assay: Antibacterial activity against Bacillus Subtilis assessed as bacterial transcription by measuring delocalization of GFP-tagged RpsB from cell poles towards midcell at 1 time MIC incubated for 30 mins by epifluorescence microscopy based analysis; assay type: functional, organism-based
Outline: (§2)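 B. subtilis reporter strains expressing GFP fusions, grown overnight on selective LB agar at 37 °C, then overnight in LB with selective antibiotic and xylose, 37 °C, 180 rpm. Cells mounted on 1.2% agarose, imaged by epifluorescence with 100×/1.45 oil objective, FITC (525/50) filter.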

Bacillus subtilis [14] = assay: Antibacterial activity against Bacillus Subtilis assessed as bacterial transcription by measuring delocalization of GFP-tagged RpsB at 1 time MIC incubated for 30 mins by epifluorescence microscopy based analysis; assay type: functional, organism-based; outline: as §2
Bacillus subtilis [15] = assay: Antibacterial activity against Bacillus Subtilis assessed as bacterial transcription by measuring subcellular localization of MreB at 1 time MIC incubated for 30 mins by epifluorescence microscopy based analysis; assay type: functional, organism-based; outline: as §2

Compound | MIC (Streptococcus agalactiae) [µg/mL] | MIC (Streptococcus pneumoniae [2]) [µg/mL] | MIC [3] [µg/mL] | MIC (Streptococcus pneumoniae [4]) [µg/mL] | MIC (Staphylococcus aureus [5]) [µg/mL] | MIC (Enterobacter cloacae) [µg/mL] | MIC (Escherichia coli) [µg/mL] | MIC (Pseudomonas aeruginosa) [µg/mL] | MIC (Klebsiella pneumoniae) [µg/mL] | MIC (Acinetobacter baumannii) [µg/mL] | MIC (Enterococcus faecalis) [µg/mL] | MIC (Staphylococcus aureus [12]) [µg/mL] | also measured
H-EGRVATSLREHIKLHN-OH |  |  |  |  |  |  |  |  |  |  |  |  | IC50 [1]: 195 µM
Cc1onc(-c2ccccc2)c1C(=O)N[C@@H]1C(=O)N2[C@@H]1SC(C)(C)[C@@H]2C(=O)O [OXACILLIN] | 1 | ≤ 0.062 | 2 | 2 |  |  |  |  |  |  |  |  | 
OC(CNCCNc1ccccc1C(F)(F)F)COc1ccc(C(F)(F)F)cc1 (centres undefined) | 16 | 16 | 8 | 4 | 8 | 32 | 16 | > 256 | > 256 | 16 | 16 | 16 | MIC (Streptococcus pneumoniae [6]): 16 µg/mL; MIC (Streptococcus pneumoniae [7]): 4 µg/mL; MIC (Streptococcus pyogenes): 16 µg/mL; MIC (Streptococcus pneumoniae [8]): 8 µg/mL; MIC (Streptococcus pneumoniae [9]): 16 µg/mL; MIC (Streptococcus pneumoniae [10]): 8 µg/mL; MIC [11]: 16 µg/mL
CN(C)[C@@H]1C(O)=C(C(N)=O)C(=O)[C@@]2(O)C(O)=C3C(=O)c4c(O)cccc4[C@@](C)(O)[C@H]3C[C@@H]12 |  |  |  |  |  |  |  |  |  |  |  |  | Activity (Bacillus subtilis [13]): Active
CNC(C)[C@@H]1CC[C@@H](N)[C@@H](O[C@H]2[C@H](O)[C@@H](O[C@H]3OC[C@](C)(O)[C@H](NC)[C@H]3O)[C@H](N)C[C@@H]2N)O1.CN[C@@H]1[C@@H](O)[C@@H](O[C@@H]2[C@@H](O)[C@H](O[C@H]3O[C@H](C(C)N)CC[C@H]3N)[C@@H](N)C[C@H]2N)OC[C@]1(C)O.CN[C@@H]1[C@@H](O)[C@@H](O[C@@H]2[C@@H](O)[C@H](O[C@H]3O[C@H](CN)CC[C@H]3N)[C@@H](N)C[C@H]2N)OC[C@]1(C)O (some centres undefined) | 64 | 32 | ≤ 0.062 | 32 |  |  |  |  |  |  |  |  | 
O=C(N[C@H](CO)[C@H](O)c1ccc([N+](=O)[O-])cc1)C(Cl)Cl |  |  |  |  |  |  |  |  |  |  |  |  | Activity (Bacillus subtilis [13]): Active
CO[C@H]1/C=C/O[C@@]2(C)Oc3c(C)c(O)c4c(O)c(c(/C=N/N5CCN(C)CC5)c(O)c4c3C2=O)NC(=O)/C(C)=C\C=C\[C@H](C)[C@H](O)[C@@H](C)[C@@H](O)[C@@H](C)[C@H](OC(C)=O)[C@@H]1C |  |  |  |  |  |  |  |  |  |  |  |  | Activity (Bacillus subtilis [14]): Active; Activity (Bacillus subtilis [15]): Active
OC(CNCCOc1ccccc1C(F)(F)F)COc1ccc(C(F)(F)F)cc1 (centres undefined) | 8 | 16 | 8 | 8 | 16 | 32 | 16 | > 256 | > 256 | 16 | 16 | 16 | MIC (Streptococcus pneumoniae [6]): 8 µg/mL; MIC (Streptococcus pneumoniae [7]): 8 µg/mL; MIC (Streptococcus pyogenes): 8 µg/mL; MIC (Streptococcus pneumoniae [8]): 16 µg/mL; MIC (Streptococcus pneumoniae [9]): 16 µg/mL; MIC (Streptococcus pneumoniae [10]): 8 µg/mL; MIC [11]: 8 µg/mL
OC(CNCCSc1ccccc1C(F)(F)F)CSc1ccc(C(F)(F)F)cc1 (centres undefined) | 8 | 8 | 4 | 4 | 8 | > 256 | 32 | > 256 | > 256 | > 256 | 8 | 8 | MIC (Streptococcus pneumoniae [6]): 4 µg/mL; MIC (Streptococcus pneumoniae [7]): 4 µg/mL; MIC (Streptococcus pyogenes): 8 µg/mL; MIC (Streptococcus pneumoniae [8]): 8 µg/mL; MIC (Streptococcus pneumoniae [9]): 8 µg/mL; MIC (Streptococcus pneumoniae [10]): 8 µg/mL; MIC [11]: 4 µg/mL
O=[N+]([O-])c1ccc(OCC(O)CNCCNc2ncc(C(F)(F)F)cn2)cc1 (centres undefined) |  |  |  | 128 | 256 | > 256 | > 256 | > 256 | > 256 | > 256 | > 256 | 256 | 
N#Cc1ccccc1NCCNCC(O)COc1ccc(C(F)(F)F)cc1 (centres undefined) |  |  |  | 64 | 128 | 128 | 16 | > 256 | > 256 | 128 | 128 | 128 | 
OC(CNCCNc1ccc(C(F)(F)F)cn1)COc1ccc(C(F)(F)F)cc1 (centres undefined) |  |  |  | 16 | 64 | > 256 | 64 | > 256 | > 256 | 64 | 64 | 32 | 
OC(CNCCNc1ccc(C(F)(F)F)cn1)CNc1ccc(C(F)(F)F)cc1 (centres undefined) |  |  |  | 16 | 32 | 64 | 64 | > 256 | > 256 | 32 | 16 | 32 | 
CN[C@H](CC(C)C)C(=O)N[C@H]1C(=O)N[C@@H](CC(N)=O)C(=O)N[C@H]2C(=O)N[C@H]3C(=O)N[C@H](C(=O)N[C@H](C(=O)O)c4cc(O)cc(O)c4-c4cc3ccc4O)[C@H](O)c3ccc(c(Cl)c3)Oc3cc2cc(c3O[C@@H]2O[C@H](CO)[C@@H](O)[C@H](O)[C@H]2O[C@H]2C[C@](C)(N)[C@H](O)[C@H](C)O2)Oc2ccc(cc2Cl)[C@H]1O [VANCOMYCIN] | 1 | 0.5 | 2 | 1 |  |  |  |  |  |  |  |  | 
OC(CNCCNc1ccc(C(F)(F)F)cn1)COCc1ccccc1 (centres undefined) |  |  |  | 128 | 256 | 256 | 256 | > 256 | > 256 | 256 | 256 | 128 | 
